# pIC50: −log10 of the molar value. The source made the active and inactive calls. The rule behind the calls is not given here.
# Experiments:
# [1] = molecular target: T1, Melanin-concentrating hormone receptor 1 (Homo sapiens, UniProt Q99705); experiment: Displacement of [125I]-MCH(4 to 19) from human MCHR1 expressed in CHO cell membranes after 1 hr by liquid scintillation counting
# How it was run: (§1)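 Membranes from CHO cells stably expressing human or rat MCHR1, prepared by homogenization and 100,000×g centrifugation, in 20 mM Tris-HCl pH 7.5 with 5 mM EDTA and protease inhibitors. Incubated with test compound and [125I]-MCH(4–19) for 1 h at room temperature. Filtered on PEI-treated GF/C filters and counted by scintillation. Nonspecific binding defined with cold MCH(1–19). IC50 from duplicate experiment.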
# CYP3A4 = CYP3A4 (Homo sapiens, UniProt P08684); experiment: Time dependent inhibition of CYP3A4 in human liver microsomes assessed as conversion of testosterone to 6beta-hydroxytestosterone by measuring remaining activity at 30 uM by UPLC analysis in presence of NADPH generating system; assay type: ADME; settings: read-out: Activity
# CYP3A4, sequence (P08684 whole entry): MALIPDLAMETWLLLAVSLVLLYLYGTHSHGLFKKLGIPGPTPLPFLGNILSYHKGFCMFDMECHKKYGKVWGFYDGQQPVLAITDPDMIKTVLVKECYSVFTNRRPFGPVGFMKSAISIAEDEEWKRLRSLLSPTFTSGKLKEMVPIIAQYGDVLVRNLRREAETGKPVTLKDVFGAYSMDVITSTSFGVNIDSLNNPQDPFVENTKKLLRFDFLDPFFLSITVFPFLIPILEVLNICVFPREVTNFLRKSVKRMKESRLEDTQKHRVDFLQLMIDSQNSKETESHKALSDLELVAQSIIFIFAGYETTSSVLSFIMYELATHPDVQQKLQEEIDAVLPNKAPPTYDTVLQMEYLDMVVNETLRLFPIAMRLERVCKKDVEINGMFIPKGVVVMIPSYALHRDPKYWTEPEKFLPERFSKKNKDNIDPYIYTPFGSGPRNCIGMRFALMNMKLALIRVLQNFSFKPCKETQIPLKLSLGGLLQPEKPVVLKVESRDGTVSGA
# How it was run: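 Single-point assay: test compound at 30 µM preincubated with human liver microsomes at 37 °C in phosphate buffer pH 7.4 with an NADPH-generating system. Residual CYP3A4 activity then measured as testosterone 6β-hydroxylation by UPLC. Percent remaining = activity with preincubation (% of DMSO control) over activity without preincubation; n = 2.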
# [2] = molecular target: Melanin-concentrating hormone receptor 1 (Rattus norvegicus, UniProt P97639); experiment: Displacement of [125I]-MCH(4-19) from rat MCHR1 expressed in CHO cell membranes after 1 hr by liquid scintillation counting; how it was run: as §1
# Melanin-concentrating hormone receptor 1 (Rattus norvegicus, UniProt P97639), sequence (P97639 whole entry): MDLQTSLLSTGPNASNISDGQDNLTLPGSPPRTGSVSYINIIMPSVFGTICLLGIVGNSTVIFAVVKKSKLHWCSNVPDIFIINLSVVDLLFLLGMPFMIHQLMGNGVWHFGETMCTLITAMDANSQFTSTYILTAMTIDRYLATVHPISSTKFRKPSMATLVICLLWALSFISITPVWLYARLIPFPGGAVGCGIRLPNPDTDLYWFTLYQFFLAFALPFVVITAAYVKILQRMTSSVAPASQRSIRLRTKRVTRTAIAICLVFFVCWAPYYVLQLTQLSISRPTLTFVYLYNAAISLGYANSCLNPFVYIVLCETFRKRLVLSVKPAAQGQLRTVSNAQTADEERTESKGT
# Rattus norvegicus [3] = experiment: Anorectic effect in DIO-F344/Jcl rat assessed as inhibition of food intake at 3 mg/kg, po administered 2 hrs before onset of dark period for 2 days; assay type: functional; parameters: scale not given: the % may be the effect or the level left
# How it was run: (§2)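 Male DIO-F344/Jcl rats, 45 weeks old, on high-fat diet from 5 weeks of age, singly housed on powdered high-fat diet and habituated to oral dosing with tap water. Grouped by day-0 food intake and body weight. Dosed orally once daily, suspended in 0.5% methylcellulose at 2 mL/kg, 2 h before dark onset, for 2 days; n = 6. Cumulative 2-day food intake is expressed relative to the vehicle group.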
# [4] = Ratio of drug level in brain to plasma in po dosed DIO-F344/Jcl rat; assay type: ADME, organism-based; settings: brain and plasma, read-out: BPR
# [5] = Fraction unbound in po dosed DIO-F344/Jcl rat plasma; assay type: ADME, organism-based
# [6] = Oral bioavailability in Sprague-Dawley rat plasma at 1 mg/kg administered through cassette dosing by LC/MS/MS analysis; assay type: ADME, organism-based
# How it was run: (§3)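 Male SD rats (eight weeks old), fed, cassette-dosed iv at 0.1 mg/kg or orally at 1 mg/kg as a suspension in 0.5% methylcellulose; n = 3. Plasma obtained by centrifugation of blood, deproteinized with acetonitrile, and measured by LC/MS/MS. AUC covers 0–8 h. Bioavailability, total clearance and Vss are derived from the iv and po data.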
# Mus musculus [7] = experiment: Anorectic effect in MCHR1-deficient mouse assessed as reduction in food intake at 10 and 30 mg/kg, po dosed for 3 days; assay type: functional, organism-based
# How it was run: (§4)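 Male MCHR1-deficient and wild-type littermate mice, 27 weeks old, on high-fat diet from 7 weeks of age, housed individually and acclimated to tap-water dosing. Grouped by food intake from day −4 to day −1 and by day −1 body weight. Dosed orally once daily for 3 days in 0.5% methylcellulose at 10 mL/kg; n = 6. Body weight change and cumulative food intake measured over the 3 days.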
# [8] = Tmax in Sprague-Dawley rat plasma at 1 mg/kg, po administered through cassette dosing by LC/MS/MS analysis; assay type: ADME, organism-based; how it was run: as §3
# Rattus norvegicus [9] = experiment: Antiobesity activity in DIO-F344/Jcl rat assessed as reduction in body weight at 3 mg/kg, po dosed for 2 weeks and measured every 2 or 3 days relative to vehicle control; assay type: functional; parameters: scale not given: the % may be the effect or the level left
# How it was run: (§5)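 DIO-F344 rats, 41 weeks old, habituated and grouped as for the 2-day study. Dosed orally once daily for 2 weeks in 0.5% methylcellulose at 2 mL/kg, 1–3 h before dark onset, after weighing; n = 5 or 6. Food intake measured every 2 or 3 days; body weight change expressed as percent of initial weight; sibutramine was the positive control.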
# [10] = Cmax in Sprague-Dawley rat at 1 mg/kg, po administered through cassette dosing by LC/MS/MS analysis; assay type: ADME, organism-based; parameters: dose 1 mg/kg, route oral; settings: in vivo; how it was run: as §3
# Rattus norvegicus [11] = experiment: Anorectic effect in orally dosed DIO-F344/Jcl rat assessed as inhibition of food intake administered 2 hrs before onset of dark period for 2 days; assay type: functional, organism-based; how it was run: as §2
# Rattus norvegicus [12] = experiment: Anorectic effect in DIO-F344/Jcl rat assessed as cumulative food intake at 3 mg/kg, po dosed for 2 weeks and measured every 2 or 3 days relative to vehicle control; assay type: functional; how it was run: as §5
# Mus musculus [13] = experiment: Antiobesity activity in MCHR1-deficient mouse assessed as reduction in body weight at 10 and 30 mg/kg, po dosed for 3 days; assay type: functional, organism-based; how it was run: as §4
# Mus musculus [14] = experiment: Antiobesity activity in wild-type litter mate mouse assessed as reduction in body weight at 10 and 30 mg/kg, po dosed for 3 days; assay type: functional, organism-based; how it was run: as §4
# Rattus norvegicus [15] = experiment: Anorectic effect in DIO-F344/Jcl rat assessed as inhibition of food intake at 10 mg/kg, po administered 2 hrs before onset of dark period for 2 days; assay type: functional; parameters: scale not given: the % may be the effect or the level left; how it was run: as §2
# Rattus norvegicus [16] = experiment: Anorectic effect in DIO-F344/Jcl rat assessed as cumulative food intake at 10 mg/kg, po dosed for 2 weeks and measured every 2 or 3 days relative to vehicle control; assay type: functional; how it was run: as §5
# Rattus norvegicus [17] = experiment: Trough plasma concentration in DIO-F344/Jcl rat at 10 mg/kg, po; assay type: ADME, organism-based; settings: in vivo, read-out: Cmin
# How it was run: (§6)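 Trough plasma concentration taken in the 2-week repeated oral dosing study in DIO-F344 rats. Unbound concentration obtained from total concentration and the unbound fraction in DIO rat plasma.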
# Rattus norvegicus [18] = experiment: Antiobesity activity in DIO-F344/Jcl rat assessed as reduction in body weight at 10 mg/kg, po dosed for 2 weeks and measured every 2 or 3 days relative to vehicle control; assay type: functional; parameters: scale not given: the % may be the effect or the level left; how it was run: as §5
# [19] = Total clearance in Sprague-Dawley rat plasma at 0.1 mg/kg, iv administered through cassette dosing by LC/MS/MS analysis; assay type: ADME, organism-based; how it was run: as §3
# [20] = molecular target: T1, Melanin-concentrating hormone receptor 1; experiment: Antagonist activity at human MCHR1 expressed in CHO cells assessed as change in MCH(4 to 19)-stimulated Ca2+ concentration by Ca2+ mobilization assay; assay type: functional, cell-based
# How it was run: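 CHO dhfr− cells stably transfected with human MCHR1 (clone 4), seeded at 20000 cells/well and cultured about 24 h. Loaded with Fluo4 calcium dye for 30 min at 37 °C. Test compound in 10 mM HEPES pH 7.4 buffer with 0.1% BSA added, then MCH(4–19) at 2 nM final. Fluorescence read every 2 s; inhibition rate (%) taken relative to ligand-alone and DMSO-alone wells.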
# [21] = AUC( 0 to 8 hrs) Sprague-Dawley rat plasma at 1 mg/kg, po administered through cassette dosing by LC/MS/MS analysis; assay type: ADME, organism-based; parameters: dose 1 mg/kg, time < 8 hr, route oral; how it was run: as §3
# [22] = Solubility of compound at pH 6.8; assay type: physicochemical; settings: buffer
# [23] = Volume of distribution in steady state in Sprague-Dawley rat plasma at 0.1 mg/kg, iv administered through cassette dosing by LC/MS/MS analysis; assay type: ADME, organism-based; settings: read-out: Vdss; how it was run: as §3
# Plasma = experiment: Free plasma concentration in DIO-F344/Jcl rat at 10 mg/kg, po; assay type: ADME, organism-based; settings: in vivo; how it was run: as §6
# Brain = experiment: Drug uptake in po dosed DIO-F344/Jcl rat brain; assay type: ADME, organism-based; settings: in vivo
# Cytochrome P450 3A4 = Cytochrome P450 3A4 (Homo sapiens, UniProt P08684); experiment: Time dependent inhibition of CYP3A4 in human liver microsomes at 10 uM; assay type: ADME
# Cytochrome P450 3A4, sequence (P08684 whole entry): as the sequence (P08684 whole entry) above
# T1 sequence (Q99705 whole entry): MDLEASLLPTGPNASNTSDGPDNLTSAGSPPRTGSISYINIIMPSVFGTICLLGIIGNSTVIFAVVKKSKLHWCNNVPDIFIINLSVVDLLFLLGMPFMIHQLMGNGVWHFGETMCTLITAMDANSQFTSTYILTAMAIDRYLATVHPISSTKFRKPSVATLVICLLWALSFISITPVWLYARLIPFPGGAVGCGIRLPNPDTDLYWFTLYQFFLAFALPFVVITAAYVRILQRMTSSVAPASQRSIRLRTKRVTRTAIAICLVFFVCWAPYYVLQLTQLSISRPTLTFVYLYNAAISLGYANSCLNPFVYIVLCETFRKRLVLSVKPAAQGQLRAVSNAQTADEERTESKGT
compound,measurement,setting,value
Cn1c(C2CC2)nc2ccc(-n3ccc(OCc4csc(Cl)c4)cc3=O)cc21,pIC50,[1],7.85
same,activity at 30 µM,CYP3A4,44%
same,pIC50,[2],8.03
Cn1c(C2CC2)nc2ccc(-n3ccc(OCc4ccc(Cl)s4)cc3=O)cc21,Activity,Rattus norvegicus [3],11.6%
same,Kp,[4],0.5
same,fraction unbound,[5],0.02
same,bioavailability,[6],23%
same,pIC50,[1],7.72
same,activity at 30 µM,CYP3A4,83%
same,Activity,Mus musculus [7],Dose-dependent effect
same,Tmax,[8],1 h
same,Activity,Rattus norvegicus [9],2.2%
same,Cmax,[10],165 ng/mL
same,Activity,Rattus norvegicus [11],Dose-dependent effect
same,Activity,Rattus norvegicus [12],11.6%
same,Activity,Mus musculus [13],inactive
same,Activity,Mus musculus [14],Dose-dependent effect
same,Activity,Rattus norvegicus [15],36.5%
same,Activity,Rattus norvegicus [16],20.9%
same,concentration,Rattus norvegicus [17],790 nM
same,Activity,Rattus norvegicus [18],4.1%
same,clearance,[19],7.5 mL/min/kg
same,pIC50,[2],7.96
same,pIC50,[20],7.62
same,AUC(0-t) at 8 h,[21],515 ng·h/mL
same,solubility,[22],2.3 µg/mL
same,Vd,[23],0.92 L/kg
same,Cp(f),Plasma,15.8 nM
same,Drug uptake,Brain,Active
Cn1c(C2CC2)nc2ccc(-n3ccc(OCc4ccsc4)cc3=O)cc21,pIC50,[1],7.55
same,activity at 30 µM,CYP3A4,74%
same,pIC50,[2],7.54
Cn1c(CC2CC2)nc2ccc(-n3ccc(OCc4ccc(F)cc4)cc3=O)cc21,pIC50,[1],7.05
same,pIC50,[2],6.85
Cc1c(C2CC2)nc2ccc(-n3ccc(OCc4ccc(Cl)cc4)cc3=O)cn12,inhibition (INH),Cytochrome P450 3A4,Active
CCc1nc2ccc(-n3ccc(OCc4ccc(F)cc4)cc3=O)cc2n1C,pIC50,[1],7.32
same,pIC50,[2],7.42
Cc1nc2ccc(-n3ccc(OCc4ccc(F)cc4)cc3=O)cc2n1C,pIC50,[1],7.11
same,pIC50,[2],7.19
Cc1c(C2CC2)nc2ccc(-n3ccc(OCc4ccc(Cl)cc4)cc3=O)nn12,pIC50,[1],6.42
Cn1c(C2CCC2)nc2ccc(-n3ccc(OCc4ccc(F)cc4)cc3=O)cc21,pIC50,[1],6.62
same,pIC50,[2],6.68
Cn1c(C2CC2)nc2ccc(-n3ccc(OCc4ccccc4)cc3=O)cc21,pIC50,[1],7.35
same,pIC50,[2],7.37
Cn1c(C2CC2)nc2ccc(-n3ccc(OCc4ncc(Cl)cn4)cc3=O)cc21,pIC50,[1],< 6.00
same,pIC50,[2],6.05
Cn1c(C2CC2)nc2ccc(-n3ccc(OCc4cccs4)cc3=O)cc21,pIC50,[1],7.12
same,pIC50,[2],6.92
Cn1c(C2CC2)nc2ccc(-n3ccc(OCc4cc(Cl)cs4)cc3=O)cc21,pIC50,[1],7.77
same,activity at 30 µM,CYP3A4,25%
same,pIC50,[2],7.74
Cn1c(C2CC2)nc2ccc(-n3ccc(OCc4ccccc4Cl)cc3=O)cc21,pIC50,[1],6.80
same,pIC50,[2],6.85

# — ChEMBL document CHEMBL3792381, “Amine-free melanin-concentrating hormone receptor 1 antagonists: Novel 1-(1H-benzimidazol-6-yl)pyridin-2(1H)-one derivatives and design to avoid CYP3A4 time-dependent inhibition” (Bioorg Med Chem, 2016)
